Measurements taken from ChEMBL document CHEMBL1124128, “Angiotensin-converting enzyme inhibitors. Mercaptan, carboxyalkyl dipeptide, and phosphinic acid inhibitors incorporating 4-substituted prolines” (J Med Chem, 1988).
Values joined by “and” are separate entries in the source; they are usually repeats but may differ in a detail not shown here. Equal entries are not always repeated.

What follows are compounds tested against T1, Angiotensin-converting enzyme (Rattus norvegicus) (UniProt P47820) (assay: Evaluated for inhibition of Angiotensin I converting enzyme in rat). Settings: concentration not given here.
T1 sequence (whole entry): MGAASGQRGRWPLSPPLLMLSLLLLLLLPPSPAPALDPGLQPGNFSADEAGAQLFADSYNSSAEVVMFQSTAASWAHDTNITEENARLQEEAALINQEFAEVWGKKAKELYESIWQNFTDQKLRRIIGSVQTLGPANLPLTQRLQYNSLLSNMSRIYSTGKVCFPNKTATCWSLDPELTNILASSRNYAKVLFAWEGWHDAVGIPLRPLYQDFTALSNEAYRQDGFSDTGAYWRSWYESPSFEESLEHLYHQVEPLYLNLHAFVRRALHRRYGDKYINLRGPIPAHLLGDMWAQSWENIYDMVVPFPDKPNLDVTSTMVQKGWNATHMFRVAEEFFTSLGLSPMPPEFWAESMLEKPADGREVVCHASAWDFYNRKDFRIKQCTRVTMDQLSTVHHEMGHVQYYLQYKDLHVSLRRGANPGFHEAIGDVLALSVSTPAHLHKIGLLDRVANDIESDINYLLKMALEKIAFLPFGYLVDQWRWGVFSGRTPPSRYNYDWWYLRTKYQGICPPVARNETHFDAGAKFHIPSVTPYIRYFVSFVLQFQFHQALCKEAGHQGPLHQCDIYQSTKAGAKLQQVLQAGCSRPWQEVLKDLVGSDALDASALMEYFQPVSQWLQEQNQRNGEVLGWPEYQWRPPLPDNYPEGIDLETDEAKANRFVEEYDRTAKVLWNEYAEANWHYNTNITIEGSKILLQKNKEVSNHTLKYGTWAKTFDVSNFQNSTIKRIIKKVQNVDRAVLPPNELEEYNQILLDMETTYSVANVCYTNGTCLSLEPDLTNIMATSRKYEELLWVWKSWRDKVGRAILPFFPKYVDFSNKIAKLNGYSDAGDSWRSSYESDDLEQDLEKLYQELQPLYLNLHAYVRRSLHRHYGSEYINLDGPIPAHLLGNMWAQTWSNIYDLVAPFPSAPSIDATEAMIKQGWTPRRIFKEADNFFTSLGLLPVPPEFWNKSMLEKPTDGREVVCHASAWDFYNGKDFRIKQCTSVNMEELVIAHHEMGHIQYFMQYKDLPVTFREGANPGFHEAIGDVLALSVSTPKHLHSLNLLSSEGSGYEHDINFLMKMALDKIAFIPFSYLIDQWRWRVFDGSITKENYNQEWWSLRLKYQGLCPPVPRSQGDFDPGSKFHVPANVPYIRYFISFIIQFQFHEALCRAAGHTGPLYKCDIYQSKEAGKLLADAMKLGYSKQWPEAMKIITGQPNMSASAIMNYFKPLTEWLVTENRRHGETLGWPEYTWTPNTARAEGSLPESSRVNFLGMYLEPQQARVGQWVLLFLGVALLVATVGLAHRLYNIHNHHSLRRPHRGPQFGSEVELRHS
Assay type: functional

Q: With `O=C(O)[C@@H]1C[C@H](C2CCCCC2)CN1C(=O)CP(=O)(O)CCCCc1ccccc1` as the compound, how does the inhibition read?
A: 72%

These compounds were tested on Rattus norvegicus (assay: % Inhibition of angiotensin-I induced pressor response in normotensive rats after intravenous dosing of 5 umol/kg). Settings: not given.
Assay type: functional
Method in brief: (§1)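 Conscious, unrestrained male Sprague–Dawley rats (225–275 g) with indwelling aortic and vena caval catheters, allowed at least 2 weeks of recovery. Aortic pressure recorded directly. Baseline pressor responses to AI (310 ng/kg iv) and AII (100 ng/kg iv) were taken first. Compound was given iv in 0.1 mL water or 5% NaHCO3, and responses were followed for up to 70 min. Maximum % inhibition is the mean of four animals per dose.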

Q: Which inhibition in vivo at 5 µmol/kg does the source give for `O=C(O)[C@@H]1C[C@@H](Sc2ccccc2)CN1C(=O)CP(=O)(O)CCCCc1ccccc1` here?
A: 78%

Q: With `O=C(O)[C@@H]1C[C@H](Sc2ccccc2)CN1C(=O)CP(=O)(O)CCCCc1ccccc1` as the compound, how does the inhibition in vivo at 5 µmol/kg read?
A: 88%

What follows are compounds tested against T1, Angiotensin-converting enzyme (Rattus norvegicus) (assay: In vitro inhibition of rat Angiotensin I converting enzyme). Settings: not given.

Q: For `CS[C@@H]1C[C@@H](C(=O)O)N(C(=O)CP(=O)(O)CCCCc2ccccc2)C1`, which T50 is on record?
A: 29 nM

Q: `CO[C@H]1C[C@@H](C(=O)O)N(C(=O)CP(=O)(O)CCCCc2ccccc2)C1` was tested. Which T50 did it give?
A: 60 nM

Q: `O=C(O)[C@@H]1C[C@@H](Sc2ccccc2)CN1C(=O)CP(=O)(O)CCCCc1ccccc1` was tested. Which T50 did it give?
A: 17 nM

Q: For `O=C(O)[C@@H]1C[C@H](Sc2ccccc2)CN1C(=O)CP(=O)(O)CCCCc1ccccc1`, which T50 is on record?
A: 20 nM

Q: For `O=C(O)[C@@H]1C[C@H](C2CCCCC2)CN1C(=O)CP(=O)(O)CCCCc1ccccc1`, which T50 is on record?
A: 7 nM

Q: Which T50 does the source give for `CS[C@H]1C[C@@H](C(=O)O)N(C(=O)CP(=O)(O)CCCCc2ccccc2)C1` here?
A: 32 nM

Q: Which T50 does the source give for `O=C(O)[C@@H]1C[C@H](Cc2ccccc2)CN1C(=O)CP(=O)(O)CCCCc1ccccc1` here?
A: 10 nM

Q: With `O=C(O)[C@@H]1CC2(CN1C(=O)CP(=O)(O)CCCCc1ccccc1)SCCS2` as the compound, how does the T50 read?
A: 4 nM and 2 nM

Q: `O=C(O)[C@@H]1C[C@@H](c2ccccc2)CN1C(=O)CP(=O)(O)CCCCc1ccccc1` was tested. Which T50 did it give?
A: 120 nM

These compounds were tested on Rattus norvegicus (assay: % Inhibition of angiotensin-I induced pressor response in normotensive rats after intravenous dosing of 0.05 umol/kg). Settings: not given.
Assay type: functional
Method in brief: (§2)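 Male Sprague–Dawley rats (225–275 g) fitted with indwelling abdominal aorta and vena cava catheters, recovered at least 2 weeks, then tested conscious and unrestrained. Aortic pressure was recorded directly. Pressor responses to AI (310 ng/kg iv) and AII (100 ng/kg iv) were taken before dosing. Compound was given iv in water or 5% NaHCO3, and responses were followed up to 70 min. Maximum % inhibition is the mean of four animals per dose.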

Q: With `CS[C@@H]1C[C@@H](C(=O)O)N(C(=O)CP(=O)(O)CCCCc2ccccc2)C1` as the compound, how does the inhibition in vivo at 0.05 µmol/kg read?
A: 44%

Q: For `CO[C@H]1C[C@@H](C(=O)O)N(C(=O)CP(=O)(O)CCCCc2ccccc2)C1`, which inhibition in vivo at 0.05 µmol/kg is on record?
A: 16%

Q: For `O=C(O)[C@@H]1C[C@@H](Sc2ccccc2)CN1C(=O)CP(=O)(O)CCCCc1ccccc1`, which inhibition in vivo at 0.05 µmol/kg is on record?
A: 20%

Q: `O=C(O)[C@@H]1C[C@H](C2CCCCC2)CN1C(=O)CP(=O)(O)CCCCc1ccccc1` was tested. Which inhibition in vivo at 0.05 µmol/kg did it give?
A: 26%

Q: `O=C(O)[C@@H]1CC2(CN1C(=O)CP(=O)(O)CCCCc1ccccc1)SCCS2` was tested. Which inhibition in vivo at 0.05 µmol/kg did it give?
A: 47%

Q: With `O=C(O)[C@@H]1C[C@@H](c2ccccc2)CN1C(=O)CP(=O)(O)CCCCc1ccccc1` as the compound, how does the inhibition in vivo at 0.05 µmol/kg read?
A: 17%

The compounds below were run on Rattus norvegicus (assay: % Inhibition of angiotensin-I induced pressor response in normotensive rats after intravenous dosing of 0.15 umol/kg). Settings: not given.
Assay type: functional
Method in brief: as §1

Q: Which inhibition in vivo at 0.15 µmol/kg does the source give for `CS[C@@H]1C[C@@H](C(=O)O)N(C(=O)CP(=O)(O)CCCCc2ccccc2)C1` here?
A: 27%

Q: With `CO[C@H]1C[C@@H](C(=O)O)N(C(=O)CP(=O)(O)CCCCc2ccccc2)C1` as the compound, how does the inhibition in vivo at 0.15 µmol/kg read?
A: 55%

Q: `O=C(O)[C@@H]1C[C@@H](Sc2ccccc2)CN1C(=O)CP(=O)(O)CCCCc1ccccc1` was tested. Which inhibition in vivo at 0.15 µmol/kg did it give?
A: 19%

Q: For `O=C(O)[C@@H]1C[C@H](Sc2ccccc2)CN1C(=O)CP(=O)(O)CCCCc1ccccc1`, which inhibition in vivo at 0.15 µmol/kg is on record?
A: 27%

Q: With `O=C(O)[C@@H]1C[C@H](C2CCCCC2)CN1C(=O)CP(=O)(O)CCCCc1ccccc1` as the compound, how does the inhibition in vivo at 0.15 µmol/kg read?
A: 73%

Q: With `CS[C@H]1C[C@@H](C(=O)O)N(C(=O)CP(=O)(O)CCCCc2ccccc2)C1` as the compound, how does the inhibition in vivo at 0.15 µmol/kg read?
A: 29%

Q: For `O=C(O)[C@@H]1CC2(CN1C(=O)CP(=O)(O)CCCCc1ccccc1)SCCS2`, which inhibition in vivo at 0.15 µmol/kg is on record?
A: 80%

Q: For `O=C(O)[C@@H]1C[C@@H](c2ccccc2)CN1C(=O)CP(=O)(O)CCCCc1ccccc1`, which inhibition in vivo at 0.15 µmol/kg is on record?
A: 37%

The compounds below were run on Rattus norvegicus (assay: % Inhibition of angiotensin-I induced pressor response in normotensive rats after peroral dosing of 5 umol/kg). Settings: po.
Assay type: functional
Method in brief: (§3)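 Conscious, unrestrained catheterized male Sprague–Dawley rats (225–275 g) had direct aortic pressure recording. Baseline pressor responses were taken to AI (310 ng/kg iv) and AII (100 ng/kg iv). Compound was given orally in water, 5% NaHCO3 or 1% agar suspension. AI and AII responses were then tracked up to 280 min. Maximum % inhibition is the mean response of four animals per dose.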

Q: Which inhibition in vivo at 5 µmol/kg does the source give for `O=C(O)[C@@H]1C[C@H](C2CCCCC2)CN1C(=O)CP(=O)(O)CCCCc1ccccc1` here?
A: 13%

Q: With `O=C(O)[C@@H]1CC2(CN1C(=O)CP(=O)(O)CCCCc1ccccc1)SCCS2` as the compound, how does the inhibition in vivo at 5 µmol/kg read?
A: 28%

These compounds were tested on Rattus norvegicus (assay: % Inhibition of angiotensin-I induced pressor response in normotensive rats after peroral dosing of 50 umol/kg). Settings: po.
Assay type: functional
Method in brief: as §3

Q: With `O=C(O)[C@@H]1CC2(CN1C(=O)CP(=O)(O)CCCCc1ccccc1)SCCS2` as the compound, how does the inhibition in vivo at 50 µmol/kg read?
A: 94%

Each compound was assayed on Rattus norvegicus (assay: % Inhibition of angiotensin-I induced pressor response in normotensive rats after peroral dosing of 15 umol/kg). Settings: po.
Assay type: functional
Method in brief: as §3

Q: With `O=C(O)[C@@H]1CC2(CN1C(=O)CP(=O)(O)CCCCc1ccccc1)SCCS2` as the compound, how does the inhibition in vivo at 15 µmol/kg read?
A: 74%

The compounds below were run on Rattus norvegicus (assay: % Inhibition of angiotensin-I induced pressor response in normotensive rats after intravenous dosing of 1.5 umol/kg). Settings: not given.
Assay type: functional
Method in brief: as §1

Q: With `O=C(O)[C@@H]1C[C@@H](Sc2ccccc2)CN1C(=O)CP(=O)(O)CCCCc1ccccc1` as the compound, how does the inhibition in vivo at 1.5 µmol/kg read?
A: 69%

Q: `O=C(O)[C@@H]1C[C@H](Sc2ccccc2)CN1C(=O)CP(=O)(O)CCCCc1ccccc1` was tested. Which inhibition in vivo at 1.5 µmol/kg did it give?
A: 65%

Q: How did the inhibition in vivo at 1.5 µmol/kg turn out when `CS[C@H]1C[C@@H](C(=O)O)N(C(=O)CP(=O)(O)CCCCc2ccccc2)C1` was run?
A: 89%

Each compound was assayed on Rattus norvegicus (assay: % Inhibition of angiotensin-I induced pressor response in normotensive rats after intravenous dosing of 0.015 umol/kg). Settings: not given.
Assay type: functional
Method in brief: as §2

Q: With `CS[C@@H]1C[C@@H](C(=O)O)N(C(=O)CP(=O)(O)CCCCc2ccccc2)C1` as the compound, how does the inhibition in vivo at 0.015 µmol/kg read?
A: 7%

Q: With `O=C(O)[C@@H]1CC2(CN1C(=O)CP(=O)(O)CCCCc1ccccc1)SCCS2` as the compound, how does the inhibition in vivo at 0.015 µmol/kg read?
A: 20%

What follows are compounds tested on Rattus norvegicus (assay: % Inhibition of angiotensin-I induced pressor response in normotensive rats after intravenous dosing of 0.5 umol/kg). Settings: not given.
Assay type: functional
Method in brief: as §1

Q: Which inhibition in vivo at 0.5 µmol/kg does the source give for `CS[C@@H]1C[C@@H](C(=O)O)N(C(=O)CP(=O)(O)CCCCc2ccccc2)C1` here?
A: 79%

Q: For `CO[C@H]1C[C@@H](C(=O)O)N(C(=O)CP(=O)(O)CCCCc2ccccc2)C1`, which inhibition in vivo at 0.5 µmol/kg is on record?
A: 90%

Q: Which inhibition in vivo at 0.5 µmol/kg does the source give for `O=C(O)[C@@H]1C[C@@H](Sc2ccccc2)CN1C(=O)CP(=O)(O)CCCCc1ccccc1` here?
A: 48%

Q: Which inhibition in vivo at 0.5 µmol/kg does the source give for `O=C(O)[C@@H]1C[C@H](Sc2ccccc2)CN1C(=O)CP(=O)(O)CCCCc1ccccc1` here?
A: 34%

Q: With `O=C(O)[C@@H]1C[C@H](C2CCCCC2)CN1C(=O)CP(=O)(O)CCCCc1ccccc1` as the compound, how does the inhibition in vivo at 0.5 µmol/kg read?
A: 84%

Q: How did the inhibition in vivo at 0.5 µmol/kg turn out when `CS[C@H]1C[C@@H](C(=O)O)N(C(=O)CP(=O)(O)CCCCc2ccccc2)C1` was run?
A: 69%

Q: Which inhibition in vivo at 0.5 µmol/kg does the source give for `O=C(O)[C@@H]1CC2(CN1C(=O)CP(=O)(O)CCCCc1ccccc1)SCCS2` here?
A: 90%

Q: With `O=C(O)[C@@H]1C[C@@H](c2ccccc2)CN1C(=O)CP(=O)(O)CCCCc1ccccc1` as the compound, how does the inhibition in vivo at 0.5 µmol/kg read?
A: 76%
